Test [1] is described as follows: Inhibition of chymotrypsin-like activity of human liver 20S proteasome assessed as release of AMC using Suc-LLVY-AMC fluorogenic substrate after 15 mins preincubation measured every 1.5 mins for 20 mins by fluorescence analysis. The essentials: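 Proteasome partially purified from postmortem human liver, 6.7 µg/mL final, in 20 mM Tris–Cl pH 7.5, 0.04% SDS, 5% DMSO; activated by 15 min preincubation at 27 °C. Suc-LLVY-AMC added to 100 µM; AMC fluorescence (ex 360/em 460 nm) read every 1.5 min for 20 min at 27 °C. Rates per inhibitor concentration; IC50 by non-linear regression; mean S.D., n = 3–6.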

For test [2], the target named is Chymotrypsinogen A (Bos taurus, UniProt P00766). The experiment in a line: Inhibition of bovine alpha-chymotrypsin.
The subject of test [3] is SK-MEL-5. Nature of the test: Antitumor activity against human SK-MEL-5 cells assessed as cell viability. The class given is functional, cell-based. The essentials: (§1)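 Tumor cell viability IC50 values; averages of two independent experiments, each performed in triplicate.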
The test system of test [4] is Lewis lung carcinoma cell line. The experiment in a line: Antitumor activity against mouse LLC cells assessed as cell viability. The class given is functional, cell-based. Put shortly:
as §1

Test [5] in a line: Antitumor activity against rat AT2 cells assessed as cell viability. The class given is functional, cell-based. The essentials:
as §1

Test [6] concerns the target T1, Calpain-1 catalytic subunit (Homo sapiens) (UniProt P07384).
T1 sequence (whole entry): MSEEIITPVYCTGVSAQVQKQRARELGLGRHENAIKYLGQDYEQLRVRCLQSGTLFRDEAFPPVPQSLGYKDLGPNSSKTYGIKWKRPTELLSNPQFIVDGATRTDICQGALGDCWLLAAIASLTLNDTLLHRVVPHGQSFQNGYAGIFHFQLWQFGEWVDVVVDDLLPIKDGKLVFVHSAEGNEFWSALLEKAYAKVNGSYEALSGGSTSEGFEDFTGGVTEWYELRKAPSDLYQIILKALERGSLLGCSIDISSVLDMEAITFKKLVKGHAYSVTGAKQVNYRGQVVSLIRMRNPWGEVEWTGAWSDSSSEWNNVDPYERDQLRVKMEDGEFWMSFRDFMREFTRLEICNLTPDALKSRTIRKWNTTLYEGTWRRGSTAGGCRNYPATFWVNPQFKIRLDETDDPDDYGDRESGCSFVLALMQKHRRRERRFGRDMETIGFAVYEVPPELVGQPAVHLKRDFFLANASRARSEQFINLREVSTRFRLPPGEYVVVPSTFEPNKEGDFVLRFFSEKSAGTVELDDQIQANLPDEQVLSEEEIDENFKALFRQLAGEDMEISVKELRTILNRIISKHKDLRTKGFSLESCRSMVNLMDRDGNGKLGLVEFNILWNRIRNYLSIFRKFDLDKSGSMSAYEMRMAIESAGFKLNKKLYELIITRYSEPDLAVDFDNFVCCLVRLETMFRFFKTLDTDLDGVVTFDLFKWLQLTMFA
Nature of the test: Inhibition of human calpain 1 at 10 uM. The essentials: (§2)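 Percent inhibition measured at a single 10 µM concentration; averages of two independent experiments, each run in triplicate.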

The target in test [7] is Chymotrypsinogen A (Bos taurus) (UniProt P00766). Nature of the test: Inhibition of bovine alpha-chymotrypsin at 10 uM. Put shortly:
as §2

A short description of test [8]: Inhibition of chymotrypsin-like activity of 20S proteasome in human MOLT4 cells assessed as release of AFC using MeOSuc-Phe-Leu-Phe-AFC substrate after 15 mins measured every 1.5 mins for 20 mins by fluorescence analysis. The class given is cell-based. As to conditions: MOLT-4. Put shortly: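 Molt-4 human T-cell leukemia cells washed, resuspended at 6 × 10⁶ cells/mL in HEPES-buffered saline (pH 7.0) with KCl, NaCl, glucose, MgSO₄ and Na pyruvate. Fluorogenic AFC substrate at 100 µM, 0.6% DMSO final; incubated at 37 °C; AFC fluorescence (ex 420/em 490 nm) read every 1.5 min for 20 min. IC50 reported as mean S.D., n = 3–6.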

The subject of test [9] is MOLT-4. Nature of the test: Ratio of IC50 for chymotrypsin-like activity of 20S proteasome in human MOLT4 cells to IC50 for chymotrypsin-like activity of human liver 20S proteasome in cell-free assay. The class given is cell-based. Put shortly:
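Cell-permeability index: IC50 against chymotrypsin-like activity in intact Molt-4 cells divided by IC50 against isolated human liver 20S proteasome, both from fluorogenic substrate cleavage assays.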

Test [10] can be described thus: Inhibition of trypsin-like activity of 20S proteasome at 10 uM. The essentials:
as §2

Test [11] deals with MCF7. The experiment in a line: Antitumor activity against human MCF7 cells assessed as cell viability. The class given is functional, cell-based. Put shortly:
as §1

In test [12] the test system is OVCAR-3. Nature of the test: Antitumor activity against human OVCAR3 cells assessed as cell viability. The class given is functional, cell-based. The essentials: as §1
The test system of test [13] is PANC-1. Nature of the test: Antitumor activity against human PANC1 cells assessed as cell viability. The class given is functional, cell-based. The essentials: as §1
Test [14] concerns DU-145. Nature of the test: Antitumor activity against human DU145 cells assessed as cell viability. The class given is functional, cell-based. Put shortly: as §1

Each structure is given as a SMILES string.

The term IC50 denotes the midpoint of a concentration-inhibition curve. `CC(C)C[C@@H](C=O)NC(=O)[C@H](CCCN/C(N)=N/[N+](=O)[O-])NC(=O)C(CCCCCCCCC#N)C1CCCC1` (stereo not given in full): in test [1], the IC50 is 6 nM.

`CC(C)C[C@H](NC(=O)[C@H](CCCNC(=N)N[N+](=O)[O-])NC(=O)C(CCCCCCCCC#N)C1CCCC1)B(O)O` (mixture of isomers) came in with an IC50 in test [2] of over 10000 nM.

What is called inhibition is the drop in the measured response relative to a control, in per cent. As for `CC(C)C[C@H](NC(=O)[C@H](CCCN/C(N)=N/[N+](=O)[O-])NC(=O)C(CCCCCCCCC#N)C1CCCC1)B1O[C@@H]2[C@@H]3C[C@H](C[C@]2(C)O1)C3(C)C` (mixture of isomers), the IC50 in test [3] was 85 nM; in [4], 585 nM; in [5], over 1000 nM; in test [8], 240 nM; in test [1], 3.5 nM; in [11], 425 nM. For the same molecule, the IC50 in [12] amounted to 69 nM; in [13] it was 283 nM; in [14], 293 nM. The inhibition in test [6] came out at 2%; in test [7] it was 24%; in [10] it was 0%. Also, the Ratio IC50 in [9] is 69.

Turning to `CC(C)C[C@H](NC(=O)[C@H](CCCN/C(N)=N/[N+](=O)[O-])NC(=O)C(CCCCCCCCC#N)C1CCCC1)B(O)O` (mixture of isomers), the results for the inhibition in test [7] and in [10] were 30% and 5%, respectively. In addition, the IC50 in test [8] amounted to 7340 nM; in [1] it was 8.7 nM. In addition, the Ratio IC50 in test [9] came out at 840.

As for `CC(C)C[C@H](NC(=O)[C@H](CCCN/C(N)=N/[N+](=O)[O-])NC(=O)C(CCCCCCCCC#N)C1CCCC1)B1OC(C)(C)C(C)(C)O1` (stereo not given in full), the IC50 in [1] came out at 6 nM.

Turning to `CC(C)C[C@H](NC(=O)[C@H](CCCN/C(N)=N/[N+](=O)[O-])NC(=O)C(CCCCCCCCC#N)C1CCCC1)C(=O)C(=O)NCCNS(=O)(=O)c1ccccc1` (stereo not given in full), the IC50 in test [1] was 1 nM.

In the case of `CC(C)C[C@H](NC(=O)[C@H](CCCN/C(N)=N/[N+](=O)[O-])NC(=O)C(CCCCCCCCN1C(=O)c2ccccc2C1=O)C1CCCC1)B(O)O` (mixture of isomers), the results for the inhibition in test [6], in [7] and in [10] were 0%, 2% and 24%, respectively. Moreover, the IC50 in test [8] is 2830 nM; in test [1], 4.1 nM; in test [2], over 10000 nM. The Ratio IC50 in test [9] came out at 690.

Regarding `CC(C)C[C@@H](C=O)NC(=O)[C@H](CCCN/C(N)=N/[N+](=O)[O-])NC(=O)C(CCCCCCCCN1C(=O)c2ccccc2C1=O)C1CCCC1` (stereo not given in full), in test [1], the IC50 amounted to 2 nM.

`CC(C)C[C@H](NC(=O)[C@H](CCCN=C(N)N[N+](=O)[O-])NC(=O)C(CCCCCCCCC#N)C1CCCC1)B1O[C@@H]2[C@@H]3C[C@H](C[C@]2(C)O1)C3(C)C` (mixture of isomers) yielded an IC50 in test [2] of over 10000 nM.

As for `CC(C)C[C@H](NC(=O)[C@H](CCCN/C(N)=N/[N+](=O)[O-])NC(=O)C(CCCCCCCCN1C(=O)c2ccccc2C1=O)C1CCCC1)B1O[C@@H]2[C@@H]3C[C@H](C[C@]2(C)O1)C3(C)C` (mixture of isomers), the half-inhibitory concentration (IC50) in [3] was 82 nM; in test [4], 513 nM; in test [5], over 1000 nM; in test [8], 70 nM; in test [1], 3.5 nM; in test [11], 292 nM. Further, the IC50 in test [12] is 29 nM; in [2], over 10000 nM; in test [13], 184 nM; in test [14] it was 167 nM. Moreover, the inhibition in test [6] was 11%; in test [7], 30%; in test [10] it was 20%. Moreover, in test [9], the Ratio IC50 was 20.

For the origin of these results see ChEMBL document CHEMBL1955840, “Proteasome inhibitors for cancer therapy” (Bioorg Med Chem, 2012).
